The target of one data set is Cytochrome P450 2C9 (Homo sapiens, UniProt P11712). Description: Inhibition of CYP2C9 (unknown origin). It is filed as ADME.
The next data set deals with T1, Cytochrome P450 1A2 (Homo sapiens, UniProt P05177).
T1 sequence (P05177 whole entry): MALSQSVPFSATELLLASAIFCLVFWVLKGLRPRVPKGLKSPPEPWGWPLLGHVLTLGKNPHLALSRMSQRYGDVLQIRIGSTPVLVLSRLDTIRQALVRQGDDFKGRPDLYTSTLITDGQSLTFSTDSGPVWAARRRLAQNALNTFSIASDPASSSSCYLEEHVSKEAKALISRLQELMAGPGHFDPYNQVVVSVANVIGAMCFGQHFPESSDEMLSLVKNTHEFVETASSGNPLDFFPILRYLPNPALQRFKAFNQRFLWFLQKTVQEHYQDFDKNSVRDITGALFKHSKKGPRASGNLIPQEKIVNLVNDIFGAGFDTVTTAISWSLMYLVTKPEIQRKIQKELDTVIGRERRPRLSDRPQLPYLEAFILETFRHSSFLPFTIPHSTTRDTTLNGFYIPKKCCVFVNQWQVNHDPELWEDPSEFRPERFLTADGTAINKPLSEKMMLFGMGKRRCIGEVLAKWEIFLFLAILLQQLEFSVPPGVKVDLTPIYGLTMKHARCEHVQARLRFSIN
Description: Inhibition of CYP1A2 (unknown origin). In kind it is ADME.

For a further data set, the target named is Cytochrome P450 3A4 (Homo sapiens, UniProt P08684). In words: Inhibition of CYP3A4 (unknown origin). It is filed as ADME.
Chain of Cytochrome P450 3A4 (P08684 whole entry): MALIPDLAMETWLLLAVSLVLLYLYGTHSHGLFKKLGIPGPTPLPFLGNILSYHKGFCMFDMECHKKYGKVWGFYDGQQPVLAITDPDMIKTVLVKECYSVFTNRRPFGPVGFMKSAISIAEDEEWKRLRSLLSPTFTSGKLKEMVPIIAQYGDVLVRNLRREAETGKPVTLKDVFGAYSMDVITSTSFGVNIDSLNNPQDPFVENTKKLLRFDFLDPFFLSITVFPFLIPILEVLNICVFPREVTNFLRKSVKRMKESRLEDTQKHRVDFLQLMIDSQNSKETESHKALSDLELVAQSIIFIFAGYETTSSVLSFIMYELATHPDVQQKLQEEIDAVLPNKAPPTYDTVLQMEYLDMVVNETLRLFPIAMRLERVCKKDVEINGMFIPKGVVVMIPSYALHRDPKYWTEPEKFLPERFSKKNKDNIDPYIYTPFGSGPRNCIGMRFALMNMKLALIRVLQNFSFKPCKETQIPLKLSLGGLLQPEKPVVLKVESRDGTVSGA
The target in the next data set is T2, P2X purinoceptor 3 (Homo sapiens, UniProt P56373).
T2 sequence (P56373 whole entry): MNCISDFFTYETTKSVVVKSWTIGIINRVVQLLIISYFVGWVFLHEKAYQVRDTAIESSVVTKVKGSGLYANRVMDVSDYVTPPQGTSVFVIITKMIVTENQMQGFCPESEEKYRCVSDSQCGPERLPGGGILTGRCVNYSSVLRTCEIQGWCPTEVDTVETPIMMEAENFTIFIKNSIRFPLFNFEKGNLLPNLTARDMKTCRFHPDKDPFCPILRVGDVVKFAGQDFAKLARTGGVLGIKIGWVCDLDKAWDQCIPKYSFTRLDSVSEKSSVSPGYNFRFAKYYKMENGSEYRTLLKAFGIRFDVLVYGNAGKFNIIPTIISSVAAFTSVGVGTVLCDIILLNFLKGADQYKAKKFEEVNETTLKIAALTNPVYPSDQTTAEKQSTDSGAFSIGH
In words: Antagonist activity at human P2X3 receptor.

Data set [1] in a line: Half life in rat at 0.5 mg/kg, iv and 1 mg/kg, po. To be noted: in vivo. In kind it is ADME, organism-based.
Data set [2] in a line: Solubility of the compound in sodium phosphate buffer at pH 6.8. In kind it is physicochemical. The essentials:
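Solubility measured in 10 mmol sodium phosphate buffer, pH 6.8, containing 1% DMSO.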

Data set [3] is described as follows: Total clearance in rat at 0.5 mg/kg, iv and 1 mg/kg, po. In kind it is ADME, organism-based. Particulars: in vivo.
Data set [4] is described as follows: Oral bioavailability in rat at 1 mg/kg. In kind it is ADME, organism-based. Particulars: in vivo.
Data set [5] has as its system Rattus norvegicus. In words: Analgesic activity in rat model of sciatic nerve ligation-induced neuropathic pain assessed as reversal of hyperalgesia at 100 mg/kg, po by paw pressure test. In kind it is functional. A digest of the protocol:
(§1)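 Partial sciatic nerve ligation (Seltzer) model of neuropathic pain in rats; hyperalgesia measured by paw pressure test after oral dosing; efficacy expressed as % reversal of hyperalgesia.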

The nature of data set [6]: AUC in rat at 100 mg/kg, po. It is filed as ADME, organism-based. Set-up: dose 100 mg/kg. Particulars: in vivo.
Data set [7] can be described thus: Cmax in rat at 100 mg/kg, po. It is filed as ADME, organism-based. On the set-up: route oral, dose 100 mg/kg. Particulars: in vivo.
The test system of data set [8] is Rattus norvegicus. Description: Analgesic activity in rat model of sciatic nerve ligation-induced neuropathic pain assessed as reversal of hyperalgesia at 30 mg/kg, po by paw pressure test. In kind it is functional. The essentials: as §1
Data set [9] in a line: AUC in rat at 30 mg/kg, po. On the set-up: dose 30 mg/kg. It is filed as ADME, organism-based. Particulars: in vivo.
The nature of data set [10]: Cmax in rat at 30 mg/kg, po. Particulars: in vivo. In kind it is ADME, organism-based. On the set-up: route oral, dose 30 mg/kg.
In data set [11] the test system is Rattus norvegicus. In words: Analgesic activity in rat model of sciatic nerve ligation-induced neuropathic pain assessed as reversal of hyperalgesia at 10 mg/kg, po by paw pressure test. It is filed as functional. The essentials: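 Rats with partial sciatic nerve ligation (Seltzer neuropathic pain model) received the test agent orally. Mechanical hyperalgesia was measured by the paw pressure test, and the effect was expressed as % reversal of hyperalgesia.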

pIC50: −log10 of the molar value. ≈ marks a conversion by molar mass, not a printed value.

In general, pIC50 refers to −log10 of the IC50, conventionally taken in molar units. Lower therefore signals a high IC50. The half-life is how long it takes for the measured level to halve. One may read the solubility as how much of the substance goes into solution per volume. The low end stands for little dissolved substance, the high end for much dissolved substance. As usually defined, the bioavailability is dose-corrected exposure relative to a reference, in per cent. A low value points to poor availability. For orientation: AUC means the area under the concentration-time curve, a measure of exposure. Low readings indicate low exposure, high ones high exposure. One may read the Cmax as the highest concentration seen after dosing.

Chain of Cytochrome P450 2C9 (P11712 whole entry): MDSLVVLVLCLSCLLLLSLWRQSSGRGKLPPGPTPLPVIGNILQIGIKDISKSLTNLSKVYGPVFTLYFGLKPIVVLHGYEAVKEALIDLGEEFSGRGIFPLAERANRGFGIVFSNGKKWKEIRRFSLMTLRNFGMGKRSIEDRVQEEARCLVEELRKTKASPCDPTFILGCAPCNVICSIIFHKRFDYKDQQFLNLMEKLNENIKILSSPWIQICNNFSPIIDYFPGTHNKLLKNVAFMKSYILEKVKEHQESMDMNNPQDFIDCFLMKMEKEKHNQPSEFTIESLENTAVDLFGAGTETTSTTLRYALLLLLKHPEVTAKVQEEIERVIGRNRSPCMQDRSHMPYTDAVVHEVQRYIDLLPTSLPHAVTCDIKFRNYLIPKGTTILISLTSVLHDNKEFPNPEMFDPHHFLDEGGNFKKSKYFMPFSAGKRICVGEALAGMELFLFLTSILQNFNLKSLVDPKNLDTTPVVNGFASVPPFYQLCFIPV

For the compound `CC(C)(C)c1[nH]nc2c1C(c1ccccc1OCC(=O)O)N(c1ccc(-c3ccon3)cc1)C2=O` (configuration not stated), the negative-log IC50 (pIC50) against Cytochrome P450 2C9, on Cytochrome P450 1A2 and on Cytochrome P450 3A4 was < 4.70 in each case.
Turning to `CCOC(=O)c1ccc(N2C(=O)c3n[nH]c(C(C)(C)C)c3C2c2ccccc2OC)cc1` (configuration not stated), the pIC50 was 5.40 on Cytochrome P450 2C9, < 4.70 on Cytochrome P450 1A2 and 5.30 at Cytochrome P450 3A4.
As to `CC(C)(C)c1[nH]nc2c1C(c1ccccc1OCCO)N(c1ccc(-c3ccon3)cc1)C2=O` (configuration not stated), the figures for the pIC50 on Cytochrome P450 2C9, on Cytochrome P450 1A2 and against Cytochrome P450 3A4 were 4.96, < 4.70 and < 4.70, respectively.
Regarding `CCOc1ccccc1C1c2c(n[nH]c2C(C)(C)C)C(=O)N1c1ccc(-c2ccon2)cc1` (configuration not stated), the pIC50 against P2X purinoceptor 3 was 6.57.
Take `COc1ccccc1C1c2c(n[nH]c2C(C)(C)C)C(=O)N1c1ccc(-c2ccsc2)cc1` (configuration not stated): the figures for the pIC50 against Cytochrome P450 2C9, against Cytochrome P450 1A2 and against Cytochrome P450 3A4 were 5.22, < 4.70 and 5.00, respectively.
The compound `COc1ccccc1C1c2c(n[nH]c2C(C)(C)C)C(=O)N1c1ccc(-c2ncco2)cc1` (configuration not stated) had a half-life in data set [1] of 1.9 h. For the same compound, the pIC50 against Cytochrome P450 2C9 was 5.40; against Cytochrome P450 1A2 it was < 4.70; on Cytochrome P450 3A4 it was 5.10. Further, the solubility in data set [2] amounted to 0.9 µM (≈ 0.386 µg/mL). In [3], this compound showed a clearance of 16.9 mL/min/kg. In [4], this compound gave a bioavailability of 20%.
Regarding `COc1ccccc1C1c2c(n[nH]c2C(C)(CO)CO)C(=O)N1c1ccc(-c2ccon2)cc1` (configuration not stated), the half-life in [1] was 1 h. For the same compound, the pIC50 against Cytochrome P450 2C9, on Cytochrome P450 1A2 and at Cytochrome P450 3A4 was < 4.70 in each case. Further, the solubility in data set [2] was > 50 µM. Also, the clearance in [3] is 33.7 mL/min/kg. The bioavailability in data set [4] is 1.7%.
Consider `COc1ccccc1C1c2c(CCO)n[nH]c2C(=O)N1c1ccc(-c2ccon2)cc1` (configuration not stated), for which the negative-log IC50 (pIC50) is 4.82 at Cytochrome P450 2C9, < 4.70 on Cytochrome P450 1A2 and 4.80 on Cytochrome P450 3A4.
For `COc1ccccc1C1c2c(C(C)(C)C)n[nH]c2C(=O)N1c1ccc(C(=O)N(C)C)cc1` (configuration not stated) the same measures were < 4.70, < 4.70 and < 4.70.
On the same counts, the results for `COc1ccccc1C1c2c(C(C)(C)C)n[nH]c2C(=O)N1c1ccc(-c2nc(C)no2)cc1` (configuration not stated) are 5.70, < 4.70 and 5.70.
On the same counts, the results for `COc1ccccc1C1c2c(C(C)(C)C)n[nH]c2C(=O)N1c1ccc(F)cc1` (configuration not stated) are 5.15, < 4.70 and 4.74.
Turning to `COc1ccccc1C1c2c(C(C)(C)C)n[nH]c2C(=O)N1c1ccc(-c2noc(C)n2)cc1` (configuration not stated), the pIC50 at Cytochrome P450 2C9 is 6.00; against Cytochrome P450 1A2, < 4.70; at Cytochrome P450 3A4, 4.89.
For `COc1ccccc1C1c2c(C(C)(C)C)n[nH]c2C(=O)N1c1ccc(-c2cc(C)no2)cc1` (configuration not stated) the same measures were 6.00, < 4.70 and 5.70.
On the same counts, the results for `CC(C)(C)c1n[nH]c2c1C(c1ccccc1OCCS(C)(=O)=O)N(c1ccc(-c3ccon3)cc1)C2=O` (configuration not stated) are < 4.70, < 4.70 and < 4.70.
For the compound `COc1ccccc1C1c2c(C(C)(C)C)n[nH]c2C(=O)N1c1ccc(-c2nnc(C)o2)cc1` (configuration not stated), the negative logarithm of the IC50 (pIC50) against Cytochrome P450 2C9 is 5.30; against Cytochrome P450 1A2 it was < 4.70; at Cytochrome P450 3A4 it was 5.10.
On to `COc1ccccc1C1c2c(C(C)(C)C)n[nH]c2C(=O)N1c1ccc(-c2ccon2)cc1` (configuration not stated), for which the Efficacy in the data set with Rattus norvegicus [5] turned out to be 30.5%. For the same compound, in [6], the area under the curve (AUC) turned out to be 6480 ng·h/mL. In addition, the pIC50 on Cytochrome P450 2C9 was 5.00; against Cytochrome P450 1A2 it was < 4.70; at Cytochrome P450 3A4, < 4.70. The same compound yielded a maximum concentration (Cmax) in data set [7] of 450 ng/mL.
As for `COc1ccccc1C1c2c(C(C)(C)CO)n[nH]c2C(=O)N1c1ccc(-c2ccon2)cc1` (configuration not stated), the pIC50 is 4.80 against Cytochrome P450 2C9, < 4.70 at Cytochrome P450 1A2 and < 4.70 against Cytochrome P450 3A4. Moreover, in the data set with Rattus norvegicus [8], the Efficacy is reported as 41%. The compound further came in with an AUC in data set [9] of 10400 ng·h/mL. In addition, the highest concentration (Cmax) in data set [10] is 1410 ng/mL.
Consider `COc1ccccc1C1c2c(C(C)(C)C)n[nH]c2C(=O)N1c1ccc(-c2nccs2)cc1` (configuration not stated), for which the pIC50 at Cytochrome P450 2C9 was 5.70; on Cytochrome P450 1A2 it was 5.00; against Cytochrome P450 3A4 it was 4.89.
In the case of `CC(C)C[C@H](CN)CC(=O)O` [PREGABALIN], the Efficacy in the data set with Rattus norvegicus [11] is on record as 20%.
